Reference: ChEMBL document CHEMBL3813598, “Development of hydroxy-based sphingosine kinase inhibitors and anti-inflammation in dextran sodium sulfate induced colitis in mice” (Bioorg Med Chem, 2016)

target: T1, Sphingosine kinase 1 (Homo sapiens, UniProt Q9NYA1); test: Inhibition of His-tagged full length human recombinant SPHK1 expressed in baculovirus infected fall armyworm Sf9 cell expression system using sphingosine as substrate by ADP-quest assay
T1 sequence (Q9NYA1 whole entry): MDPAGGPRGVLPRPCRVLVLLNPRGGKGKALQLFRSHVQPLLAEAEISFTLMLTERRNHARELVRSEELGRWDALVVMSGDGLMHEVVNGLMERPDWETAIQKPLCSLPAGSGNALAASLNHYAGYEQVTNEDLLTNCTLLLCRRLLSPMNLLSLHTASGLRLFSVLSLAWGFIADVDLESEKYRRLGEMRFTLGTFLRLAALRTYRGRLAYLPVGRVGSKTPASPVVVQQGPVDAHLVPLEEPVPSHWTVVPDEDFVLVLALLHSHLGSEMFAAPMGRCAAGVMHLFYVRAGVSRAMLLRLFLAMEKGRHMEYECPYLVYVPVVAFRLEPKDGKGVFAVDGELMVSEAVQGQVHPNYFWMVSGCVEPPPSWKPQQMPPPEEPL

Structure (SMILES)	Ki [µM]
O=C(NCc1ccc(O)c(O)c1)C12CC3CC(C1)CC(c1ccc(Cl)cc1)(C3)C2	3.2

target: T2, Sphingosine kinase 2 (Homo sapiens, UniProt Q9NRA0); test: Inhibition of His-tagged full length human recombinant SPHK2 expressed in baculovirus infected fall armyworm Sf9 cell expression system using sphingosine as substrate by ADP-quest assay
T2 sequence (Q9NRA0 whole entry): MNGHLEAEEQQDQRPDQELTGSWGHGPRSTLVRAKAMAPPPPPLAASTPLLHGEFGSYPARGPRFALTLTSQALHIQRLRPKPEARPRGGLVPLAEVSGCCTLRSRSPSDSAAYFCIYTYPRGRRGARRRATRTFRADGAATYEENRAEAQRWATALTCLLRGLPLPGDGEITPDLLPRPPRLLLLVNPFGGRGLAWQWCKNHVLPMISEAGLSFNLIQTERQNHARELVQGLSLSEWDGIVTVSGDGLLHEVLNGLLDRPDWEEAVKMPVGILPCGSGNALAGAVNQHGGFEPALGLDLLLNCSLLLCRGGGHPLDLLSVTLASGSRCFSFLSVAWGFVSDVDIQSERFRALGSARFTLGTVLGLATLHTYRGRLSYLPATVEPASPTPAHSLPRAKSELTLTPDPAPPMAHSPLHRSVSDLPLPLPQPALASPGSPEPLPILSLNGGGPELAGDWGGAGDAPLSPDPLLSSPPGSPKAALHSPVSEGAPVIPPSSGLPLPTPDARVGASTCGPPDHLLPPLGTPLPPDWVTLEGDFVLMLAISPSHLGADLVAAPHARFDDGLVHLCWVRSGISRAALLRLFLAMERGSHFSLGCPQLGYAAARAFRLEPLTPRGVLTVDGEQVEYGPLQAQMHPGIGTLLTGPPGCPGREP

Structure (SMILES)	Ki [µM]
O=C(NCc1ccc(O)c(O)c1)C12CC3CC(C1)CC(c1ccc(Cl)cc1)(C3)C2	4.2

target: T1, Sphingosine kinase 1; test: Inhibition of GST-tagged full length human recombinant SPHK1 expressed in baculovirus using sphingosine as substrate preincubated for 10 mins measured after 1 hr by ADP-quest assay

Structure (SMILES)	IC50 [µM]
O=C(N/N=C/c1cccc(OCc2cccc3ccccc23)c1)c1cc(O)c(O)c(O)c1	31.3
COc1ccccc1COc1ccc(/C=N/NC(=O)c2cc(O)c(O)c(O)c2)cc1	18.4
COc1cccc(COc2cccc(/C=N/NC(=O)c3cc(O)cc(O)c3)c2)c1	> 100
COc1cccc(COc2cccc(/C=N/NC(=O)c3ccc(O)c(O)c3)c2)c1	5
O=C(N/N=C/c1cccc(OCc2cccc(Cl)c2)c1)c1cc(O)c(O)c(O)c1	> 100
N#Cc1ccc(COc2ccc(/C=N/NC(=O)c3cc(O)c(O)c(O)c3)cc2)cc1	27.7
O=C(N/N=C/c1cccc(OCc2ccccc2C(F)(F)F)c1)c1cc(O)cc(O)c1	> 100
O=C(N/N=C/c1cccc(OCc2cccc(C(F)(F)F)c2)c1)c1cc(O)c(O)c(O)c1	> 100
O=C(N/N=C/c1ccc(OCc2ccc3ccccc3c2)cc1)c1cc(O)c(O)c(O)c1	20.6
COc1cccc(COc2cccc(/C=N/NC(=O)c3cc(O)c(O)c(O)c3)c2)c1	8.57
N#Cc1cccc(COc2cccc(/C=N/NC(=O)c3cc(O)c(O)c(O)c3)c2)c1	85.3
Cc1ccc(COc2cccc(/C=N/NC(=O)c3cc(O)c(O)c(O)c3)c2)cc1	45.8
O=C(N/N=C/c1ccc(OCc2ccccc2C(F)(F)F)cc1)c1cc(O)c(O)c(O)c1	15
N#Cc1ccc(COc2cccc(/C=N/NC(=O)c3cc(O)c(O)c(O)c3)c2)cc1	69.4
COc1cccc(COc2ccc(/C=N/NC(=O)c3cc(O)cc(O)c3)cc2)c1	> 100
Cc1cccc(COc2cccc(/C=N/NC(=O)c3cc(O)c(O)c(O)c3)c2)c1	52.1
N#Cc1ccccc1COc1ccc(/C=N/NC(=O)c2cc(O)c(O)c(O)c2)cc1	> 100
Cc1ccc(COc2ccc(/C=N/NC(=O)c3cc(O)c(O)c(O)c3)cc2)cc1	32.7
O=C(N/N=C/c1ccc(OCc2ccccc2C(F)(F)F)cc1)c1cccc(O)c1	> 100
N#Cc1ccccc1COc1cccc(/C=N/NC(=O)c2cc(O)c(O)c(O)c2)c1	45.4
O=C(N/N=C/c1cccc(OCc2ccccc2C(F)(F)F)c1)c1cccc(O)c1	> 100

More lines, now with the values ahead:

IC50 [µM]	Structure (SMILES)
> 100	COc1ccc(COc2cccc(/C=N/NC(=O)c3cc(O)c(O)c(O)c3)c2)cc1
> 100	COc1cccc(COc2ccc(/C=N/NC(=O)c3cccc(O)c3)cc2)c1
54.7	O=C(N/N=C/c1ccc(OCc2cccc(C(F)(F)F)c2)cc1)c1cc(O)c(O)c(O)c1
> 100	O=C(N/N=C/c1cccc(OCc2cccc(F)c2)c1)c1cc(O)c(O)c(O)c1
40.2	O=C(N/N=C/c1cccc(OCc2ccccc2)c1)c1cc(O)c(O)c(O)c1
> 100	O=C(N/N=C/c1cccc(OCc2ccccc2C(F)(F)F)c1)c1ccc(O)cc1
36.8	O=C(N/N=C/c1cccc(OCc2ccccc2Cl)c1)c1cc(O)c(O)c(O)c1
> 100	COc1cccc(COc2ccc(/C=N/NC(=O)c3ccc(O)cc3)cc2)c1
35.2	CC(C)(C)c1ccc(COc2cccc(/C=N/NC(=O)c3cc(O)c(O)c(O)c3)c2)cc1
37.4	O=C(N/N=C/c1ccc(OCc2ccc(C(F)(F)F)cc2)cc1)c1cc(O)c(O)c(O)c1
> 100	COc1ccc(COc2ccc(/C=N/NC(=O)c3cc(O)c(O)c(O)c3)cc2)cc1
16.5	O=C(N/N=C/c1ccc(OCc2ccccc2C(F)(F)F)cc1)c1ccc(O)c(O)c1
> 100	COc1cccc(COc2cccc(/C=N/NC(=O)c3cccc(O)c3)c2)c1
> 100	O=C(N/N=C/c1ccc(OCc2ccccc2C(F)(F)F)cc1)c1ccc(O)cc1
> 100	COc1cccc(COc2cccc(/C=N/NC(=O)c3ccc(O)cc3)c2)c1
15.5	O=C(N/N=C/c1cccc(OCc2ccccc2C(F)(F)F)c1)c1ccc(O)c(O)c1
16.3	O=C(N/N=C/c1cccc(OCc2ccc(C(F)(F)F)cc2)c1)c1cc(O)c(O)c(O)c1
> 100	O=C(N/N=C/c1cccc(OCc2ccccc2F)c1)c1cc(O)c(O)c(O)c1
> 100	O=C(N/N=C/c1cccc(OCc2ccc(Cl)cc2)c1)c1cc(O)c(O)c(O)c1
25.3	COc1cccc(COc2ccc(/C=N/NC(=O)c3ccc(O)c(O)c3)cc2)c1
19.6	O=C(N/N=C/c1cccc(OCc2ccccc2C(F)(F)F)c1)c1cc(O)c(O)c(O)c1
> 100	O=C(N/N=C/c1ccc(OCc2ccccc2C(F)(F)F)cc1)c1cc(O)cc(O)c1
20.5	COc1ccccc1COc1cccc(/C=N/NC(=O)c2cc(O)c(O)c(O)c2)c1
> 100	O=C(N/N=C/c1cccc(OCc2ccc(F)cc2)c1)c1cc(O)c(O)c(O)c1
40.5	CC(C)(C)c1ccc(COc2ccc(/C=N/NC(=O)c3cc(O)c(O)c(O)c3)cc2)cc1
22	O=C(N/N=C/c1ccc(OCc2ccccc2)cc1)c1cc(O)c(O)c(O)c1
63.2	Cc1ccccc1COc1cccc(/C=N/NC(=O)c2cc(O)c(O)c(O)c2)c1
> 100	O=C(N/N=C/c1cccc(OCc2ccccc2)c1)c1ccc2[nH]cnc2c1
45.8	N#Cc1cccc(COc2ccc(/C=N/NC(=O)c3cc(O)c(O)c(O)c3)cc2)c1

target: T2, Sphingosine kinase 2; test: Inhibition of GST-tagged full length human recombinant SPHK2 expressed in baculovirus using sphingosine as substrate preincubated for 10 mins measured after 1 hr by ADP-quest assay
Outline: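 Human recombinant SphK1 or SphK2 with sphingosine substrate and ATP, tested in 384-well format. Enzyme was preincubated with compound for 10 min, then the reaction ran at 28 °C for 1 h. ADP Quest reagents A and B were added for 30 min at room temperature. Fluorescence was read at Ex 530/Em 590 nm. Values are mean of n = 3 in triplicate.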

Structure (SMILES)	IC50 [µM]
O=C(N/N=C/c1cccc(OCc2cccc3ccccc23)c1)c1cc(O)c(O)c(O)c1	40.6
COc1ccccc1COc1ccc(/C=N/NC(=O)c2cc(O)c(O)c(O)c2)cc1	26.6
COc1cccc(COc2cccc(/C=N/NC(=O)c3cc(O)cc(O)c3)c2)c1	> 100
COc1cccc(COc2cccc(/C=N/NC(=O)c3ccc(O)c(O)c3)c2)c1	4.6
O=C(N/N=C/c1cccc(OCc2cccc(Cl)c2)c1)c1cc(O)c(O)c(O)c1	67.4
N#Cc1ccc(COc2ccc(/C=N/NC(=O)c3cc(O)c(O)c(O)c3)cc2)cc1	17.8
O=C(N/N=C/c1cccc(OCc2ccccc2C(F)(F)F)c1)c1cc(O)cc(O)c1	> 100
O=C(N/N=C/c1cccc(OCc2cccc(C(F)(F)F)c2)c1)c1cc(O)c(O)c(O)c1	> 100
O=C(N/N=C/c1ccc(OCc2ccc3ccccc3c2)cc1)c1cc(O)c(O)c(O)c1	30.2
COc1cccc(COc2cccc(/C=N/NC(=O)c3cc(O)c(O)c(O)c3)c2)c1	8.7
N#Cc1cccc(COc2cccc(/C=N/NC(=O)c3cc(O)c(O)c(O)c3)c2)c1	> 100
Cc1ccc(COc2cccc(/C=N/NC(=O)c3cc(O)c(O)c(O)c3)c2)cc1	65.4
O=C(N/N=C/c1ccc(OCc2ccccc2C(F)(F)F)cc1)c1cc(O)c(O)c(O)c1	15.1
N#Cc1ccc(COc2cccc(/C=N/NC(=O)c3cc(O)c(O)c(O)c3)c2)cc1	35.1
COc1cccc(COc2ccc(/C=N/NC(=O)c3cc(O)cc(O)c3)cc2)c1	> 100
CCCCCCCCCCCCC/C=C/[C@@H](O)[C@H](CO)N(C)C [DIMETHYLSPINGOSINE]	26.3
Cc1cccc(COc2cccc(/C=N/NC(=O)c3cc(O)c(O)c(O)c3)c2)c1	78.7
N#Cc1ccccc1COc1ccc(/C=N/NC(=O)c2cc(O)c(O)c(O)c2)cc1	44.5
Cc1ccc(COc2ccc(/C=N/NC(=O)c3cc(O)c(O)c(O)c3)cc2)cc1	44.5
O=C(N/N=C/c1ccc(OCc2ccccc2C(F)(F)F)cc1)c1cccc(O)c1	> 100
N#Cc1ccccc1COc1cccc(/C=N/NC(=O)c2cc(O)c(O)c(O)c2)c1	68.6
O=C(N/N=C/c1cccc(OCc2ccccc2C(F)(F)F)c1)c1cccc(O)c1	> 100

Second part, the compound after the results:

IC50 [µM]	Structure (SMILES)
> 100	COc1ccc(COc2cccc(/C=N/NC(=O)c3cc(O)c(O)c(O)c3)c2)cc1
> 100	COc1cccc(COc2ccc(/C=N/NC(=O)c3cccc(O)c3)cc2)c1
23.8	O=C(N/N=C/c1ccc(OCc2cccc(C(F)(F)F)c2)cc1)c1cc(O)c(O)c(O)c1
> 100	O=C(N/N=C/c1cccc(OCc2cccc(F)c2)c1)c1cc(O)c(O)c(O)c1
26.3	O=C(N/N=C/c1cccc(OCc2ccccc2)c1)c1cc(O)c(O)c(O)c1
> 100	O=C(N/N=C/c1cccc(OCc2ccccc2C(F)(F)F)c1)c1ccc(O)cc1
58.8	O=C(N/N=C/c1cccc(OCc2ccccc2Cl)c1)c1cc(O)c(O)c(O)c1
> 100	COc1cccc(COc2ccc(/C=N/NC(=O)c3ccc(O)cc3)cc2)c1
62.2	CC(C)(C)c1ccc(COc2cccc(/C=N/NC(=O)c3cc(O)c(O)c(O)c3)c2)cc1
15.6	O=C(N/N=C/c1ccc(OCc2ccc(C(F)(F)F)cc2)cc1)c1cc(O)c(O)c(O)c1
> 100	COc1ccc(COc2ccc(/C=N/NC(=O)c3cc(O)c(O)c(O)c3)cc2)cc1
11.4	O=C(N/N=C/c1ccc(OCc2ccccc2C(F)(F)F)cc1)c1ccc(O)c(O)c1
> 100	COc1cccc(COc2cccc(/C=N/NC(=O)c3cccc(O)c3)c2)c1
> 100	O=C(N/N=C/c1ccc(OCc2ccccc2C(F)(F)F)cc1)c1ccc(O)cc1
> 100	COc1cccc(COc2cccc(/C=N/NC(=O)c3ccc(O)cc3)c2)c1
13.8	O=C(N/N=C/c1cccc(OCc2ccccc2C(F)(F)F)c1)c1ccc(O)c(O)c1
22.1	O=C(N/N=C/c1cccc(OCc2ccc(C(F)(F)F)cc2)c1)c1cc(O)c(O)c(O)c1
98.9	O=C(N/N=C/c1cccc(OCc2ccccc2F)c1)c1cc(O)c(O)c(O)c1
61.2	O=C(N/N=C/c1cccc(OCc2ccc(Cl)cc2)c1)c1cc(O)c(O)c(O)c1
10.1	COc1cccc(COc2ccc(/C=N/NC(=O)c3ccc(O)c(O)c3)cc2)c1
16.3	O=C(N/N=C/c1cccc(OCc2ccccc2C(F)(F)F)c1)c1cc(O)c(O)c(O)c1
> 100	O=C(N/N=C/c1ccc(OCc2ccccc2C(F)(F)F)cc1)c1cc(O)cc(O)c1
19.5	COc1ccccc1COc1cccc(/C=N/NC(=O)c2cc(O)c(O)c(O)c2)c1
> 100	O=C(N/N=C/c1cccc(OCc2ccc(F)cc2)c1)c1cc(O)c(O)c(O)c1
43.3	CC(C)(C)c1ccc(COc2ccc(/C=N/NC(=O)c3cc(O)c(O)c(O)c3)cc2)cc1
28.5	O=C(N/N=C/c1ccc(OCc2ccccc2)cc1)c1cc(O)c(O)c(O)c1
81.2	Cc1ccccc1COc1cccc(/C=N/NC(=O)c2cc(O)c(O)c(O)c2)c1
> 100	O=C(N/N=C/c1cccc(OCc2ccccc2)c1)c1ccc2[nH]cnc2c1
22.6	N#Cc1cccc(COc2ccc(/C=N/NC(=O)c3cc(O)c(O)c(O)c3)cc2)c1
